The nature of series [1]: Anti-necroptotic activity in human I2.1 cells assessed as inhibition of TNFalpha-induced necroptosis by measuring necroptosis recovery at 10 nM preincubated for 1 hr followed by TNFalpha addition and measured after 24 hrs by CCK-8 assay relative to control. The class given is functional. More on the design: scale not given: the % may be the effect or the level left. To be noted: time 25 hrs. A digest of the protocol: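 Human I2.1 cells from ATCC, seeded at low density in growth medium and incubated overnight. Compound added first. After 1 h, stimulated with TNF-α 20 ng mL⁻¹ and incubated a further 24 h. Viability read by CCK-8. Recovery is mean ± SD of at least two assays.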

Series [2] has as its system Hepa 1-6. The series is described as follows: Anti-necroptotic activity in mouse Hepa1-6 cells assessed as inhibition of TNFalpha/BV6/Z-VAD-induced necroptosis by measuring necroptosis recovery at 10 nM measured after 24 hrs by CCK-8 assay relative to control. The class given is functional. On the set-up: scale not given: the % may be the effect or the level left. A digest of the protocol:
(§1)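 Murine Hepa1-6 cells from ATCC, seeded at low density and incubated overnight. Z-VAD 10 μM added 1 h ahead. Necroptosis then induced with TNF-α 20 ng mL⁻¹ plus BV6 10 μM, together with compound, for 24 h. Viability read by CCK-8. Recovery is mean ± SD of at least two assays.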
For orientation: Tetrazolium dyes change colour on reduction, which living cells bring about.

The test system of series [3] is Hepa 1-6. The series is described as follows: Anti-necroptotic activity in mouse Hepa1-6 cells assessed as inhibition of TNFalpha/BV6/Z-VAD-induced necroptosis by measuring necroptosis recovery at 100 nM measured after 24 hrs by CCK-8 assay relative to control. Type of series: functional. More on the design: scale not given: the % may be the effect or the level left. A digest of the protocol:
as §1

In series [4] the test system is Hepa 1-6. In words: Anti-necroptotic activity in mouse Hepa1-6 cells assessed as inhibition of TNFalpha/BV6/Z-VAD-induced necroptosis by measuring necroptosis recovery at 1 uM measured after 24 hrs by CCK-8 assay relative to control. Type of series: functional. More on the design: scale not given: the % may be the effect or the level left. The method in brief: as §1

The target in series [5] is T1, Receptor-interacting serine/threonine-protein kinase 1 (Homo sapiens) (UniProt Q13546).
T1 sequence (whole entry): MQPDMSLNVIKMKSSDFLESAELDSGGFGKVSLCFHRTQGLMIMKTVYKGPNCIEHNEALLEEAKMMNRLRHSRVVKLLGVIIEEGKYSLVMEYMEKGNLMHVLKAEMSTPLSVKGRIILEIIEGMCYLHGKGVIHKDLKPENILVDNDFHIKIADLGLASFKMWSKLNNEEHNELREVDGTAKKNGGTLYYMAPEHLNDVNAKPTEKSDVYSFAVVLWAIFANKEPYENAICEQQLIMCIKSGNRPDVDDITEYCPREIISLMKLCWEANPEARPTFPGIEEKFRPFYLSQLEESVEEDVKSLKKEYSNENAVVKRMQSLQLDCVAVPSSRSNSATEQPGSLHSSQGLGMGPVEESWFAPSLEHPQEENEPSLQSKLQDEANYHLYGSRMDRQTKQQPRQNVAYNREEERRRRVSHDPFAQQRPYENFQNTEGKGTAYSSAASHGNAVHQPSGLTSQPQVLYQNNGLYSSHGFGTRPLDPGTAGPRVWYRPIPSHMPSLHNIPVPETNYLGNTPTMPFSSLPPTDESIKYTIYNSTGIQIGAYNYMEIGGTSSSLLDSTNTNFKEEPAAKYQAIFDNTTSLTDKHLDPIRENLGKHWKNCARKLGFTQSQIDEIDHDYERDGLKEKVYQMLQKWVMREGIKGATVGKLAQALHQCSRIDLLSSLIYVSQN
In words: Inhibition of recombinant human N-terminal GST-tagged RIPK1 (1 to 327 residues) expressed in baculovirus infected Sf9 insect cells at 1 uM using myelin basic protein as substrate by ADP-glo assay relative to control. A digest of the protocol: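 RIPK1 kinase activity tested at 1 μM. Read-out is luminescence. Inhibition% = (DMSO-control specific signal − inhibitor specific signal)/DMSO-control specific signal × 100.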

In the next series the test system is HT-29. The series is described as follows: Anti-necroptotic activity in human HT-29 cells assessed as inhibition of TNFalpha/Z-VAD-fmk/AT-406-induced necroptosis preincubated for 30 mins followed by TNFalpha/Z-VAD-fmk/AT-406 addition and measured after 16 to 20 hrs by CCK-8 assay. Type of series: functional, cell-based.
Series [6] is described as follows: AUClast in Sprague-Dawley rat at 3 mg/kg, po by LC-MS/MS analysis. Type of series: ADME, organism-based. To be noted: in vivo. A digest of the protocol:
(§2)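 Male Sprague Dawley rats, N = 3. Single oral dose of 3 mg kg⁻¹ in DMSO/0.5% HMPC (5/95, v/v). Blood taken at 0.25, 0.5, 1, 2, 4, 8 and 24 h. Serum drug levels measured by LC-MS/MS. Parameters reported as means.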

A short description of series [7]: Cmax in Sprague-Dawley rat at 3 mg/kg, po by LC-MS/MS analysis. The class given is ADME, organism-based. To be noted: in vivo. A digest of the protocol:
as §2

Series [8] in a line: Tmax in Sprague-Dawley rat at 3 mg/kg, po by LC-MS/MS analysis. To be noted: in vivo. The class given is ADME, organism-based. A digest of the protocol:
as §2

The nature of series [9]: Elimination half-life in Sprague-Dawley rat at 3 mg/kg, po by LC-MS/MS analysis. Type of series: ADME, organism-based. To be noted: in vivo, read-out: beta t1/2 (converted). A digest of the protocol:
as §2

Where only a bound is given, the exact number is not on record here.

For the compound `Cc1ccc(OCCCC(C)(C)O)cc1-c1cc(NC(=O)c2nc3n(n2)C(c2ccccc2)CC3)ncc1C` (stereo not given), the Activity in series [1] was 72.7%.

Take `Cc1ccc(OCC(C)(C)O)cc1-c1ccnc(NC(=O)c2nc3n(n2)C(c2ccccc2)CC3)c1` (stereo not given): the Activity is recorded as 3.8% with Hepa 1-6 [2], 10.9% in the series on Hepa 1-6 [3], 98.2% in series [1] and 94.1% in the series with Hepa 1-6 [4].

In the case of `Cc1ccc(OCCCC(C)(C)O)cc1-c1cc(NC(=O)c2nc3n(n2)C(c2ccccc2)CC3)ncc1Cl` (stereo not given), the Activity in series [1] is 56.2%.

`COc1ccc(C)c(-c2ccnc(NC(=O)c3nc4n(n3)C(c3ccccc3)CC4)c2)c1` (stereo not given): in series [1], the Activity is reported as 73.7%.

With `Cc1ccc(OCCCC(C)(C)O)cc1-c1ccnc(NC(=O)c2nc3n(n2)C(c2ccccc2F)CC3)c1` (stereo not given), the Activity in series [1] is given as 62.7%.

For `Cc1ccc(OCCCC(C)(C)O)cc1-c1cnnc(NC(=O)c2nc3n(n2)C(c2ccccc2)CC3)c1` (stereo not given), the Activity in series [1] is given as 53.6%.

Turning to `Cc1ccc(OCCCC(C)(C)O)cc1-c1cc(NC(=O)c2nc3n(n2)C(c2ccccc2)CC3)ncc1F` (stereo not given), the Activity in series [1] was found to be 58.1%.

Take `Cc1ccc(OCCCC(C)(C)O)cc1-c1ccnc(NC(=O)c2nc3n(n2)C(C2CCCC2)CC3)c1` (stereo not given): in series [1], the Activity was found to be 73.2%.

`Cc1ccc(OCCCC(C)(C)O)cc1-c1ccnc(NC(=O)c2nc3n(n2)C(c2ccccc2)CC3)c1` (stereo not given): the Activity with Hepa 1-6 [2] turned out to be 5.5%; in the series with Hepa 1-6 [3], 26.1%; in [1], 81.2%; in the series on Hepa 1-6 [4] it was 86.6%.

What is called inhibition is the percentage by which the read-out fell short of the control. Regarding `Cc1ccc(OCCC2CCOCC2)cc1-c1ccnc(NC(=O)c2nc3n(n2)[C@@H](c2ccccc2)C[C@H]3F)c1`, the inhibition in series [5] was < 0%.

`Cc1ccc(OCCCC#N)cc1-c1ccnc(NC(=O)c2nc3n(n2)C(c2ccccc2)CC3)c1` (stereo not given): the Activity in series [1] is 35.8%.

`Cc1ccc(OCCC2CCOCC2)cc1-c1ccnc(NC(=O)c2nc3n(n2)[C@H](c2ccccc2)C[C@@H]3F)c1`: the Activity in the series with Hepa 1-6 [2] worked out at 111.4%; in series [1], 70.5%. The inhibition in series [5] stood at 78.8%.

In the case of `Cc1ccc(OCCCC(C)(C)O)cc1-c1ccnc(NC(=O)c2nc3n(n2)[C@H](c2ccccc2)C[C@H]3F)c1` (relative stereo), the Activity with Hepa 1-6 [2] is reported as 6.3%; in the series with Hepa 1-6 [3], 41.3%; in [1], 98.9%; in the series with Hepa 1-6 [4] it was 104.2%.

`CC(C)(O)CCCOc1cccc(-c2ccnc(NC(=O)c3nc4n(n3)C(c3ccccc3)CC4)c2)c1` (stereo not given): the results for the Activity (in series [1]; in the series with Hepa 1-6 [4]) were 86.1% and 2.2%, respectively.

One may read the IC50 as the point on the concentration scale where inhibition reaches its midpoint. With `Cc1ccc(OCCCC(C)(C)O)cc1-c1ccnc(NC(=O)c2nc(Cc3ccccc3)n[nH]2)c1`, in the series on HT-29, the IC50 is < 100 nM. The Activity in series [1] is listed as 90%; in the series on Hepa 1-6 [4] it was <0%.

In the case of `Cc1ccc(OCCC2CCOCC2)cc1-c1ccnc(NC(=O)c2nc3n(n2)C(c2ccccc2)CC3)c1` (stereo not given), the Activity with Hepa 1-6 [2] is 3.7%; in the series with Hepa 1-6 [3], 10.7%; in series [1], 91.9%; with Hepa 1-6 [4] it was 96.6%.

For `Cc1ccc(OCCCC(C)(C)O)cc1-c1ccnc(NC(=O)c2nc3n(n2)C(C2CCCCC2)CC3)c1` (stereo not given), the Activity in series [1] is recorded as 61.2%.

Regarding `Cc1ccc(OCCN2CCOCC2)cc1-c1ccnc(NC(=O)c2nc3n(n2)[C@@H](c2ccccc2)C[C@H]3F)c1`, in [5], the inhibition is < 0%.

Take `Cc1ccc(OCCCC(C)(C)O)cc1-c1ccnc(NC(=O)c2nc3n(n2)C(c2ccc(F)cc2)CC3)c1` (stereo not given): in series [1], the Activity was found to be 60.1%.

The term AUC(0-t) denotes the area under the concentration-time curve up to a stated or last time point. For orientation: Cmax means the peak of the concentration-time curve. Usually Tmax stands for the time at which the peak concentration occurs. With `Cc1ccc(OCCN2CCOCC2)cc1-c1ccnc(NC(=O)c2nc3n(n2)[C@H](c2ccccc2)C[C@@H]3F)c1`, the AUC(0-t) in series [6] was found to be 15.2 ng·h/mL. Further, the peak concentration (Cmax) in [7] stood at 8.9 ng/mL. In addition, the figures for the Activity (in the series with Hepa 1-6 [2]; in [1]) were 102.4% and 97.9%, respectively. For the same compound, the time to peak (Tmax) in [8] was 0.67 h. Also, the half-life in series [9] is 1.91 h. For the same compound, the inhibition in series [5] was found to be 79.1%.

Regarding `Cc1ccc(OCCCC(C)(C)O)cc1-c1ccnc(NC(=O)c2nc3n(n2)C(c2cccc(F)c2)CC3)c1` (stereo not given), the Activity in series [1] is given as 58.1%.

For `CC(C)(O)CCCOc1ccc(Cl)c(-c2ccnc(NC(=O)c3nc4n(n3)C(c3ccccc3)CC4)c2)c1` (stereo not given), the figures for the Activity (in series [1]; with Hepa 1-6 [4]) were 80.6% and 2.9%, respectively.

With `Cc1ccc(OCCCC(C)(C)O)cc1-c1ccnc(NC(=O)c2nc3n(n2)[C@@H](c2ccccc2)C[C@H]3F)c1` (relative stereo), the Activity with Hepa 1-6 [2] is 100.5%; in the series on Hepa 1-6 [3], 107.6%; in series [1] it was 80.6%; in the series with Hepa 1-6 [4] it was 110%.
